Legend:
[1] = target: T1, Peroxisome proliferator-activated receptor gamma (Homo sapiens, UniProt P37231); assay: Effective concentration against human Peroxisome proliferator activated receptor gamma in Gal4 transactivation assay; Not active at 3 uM
T1 sequence (P37231 whole entry): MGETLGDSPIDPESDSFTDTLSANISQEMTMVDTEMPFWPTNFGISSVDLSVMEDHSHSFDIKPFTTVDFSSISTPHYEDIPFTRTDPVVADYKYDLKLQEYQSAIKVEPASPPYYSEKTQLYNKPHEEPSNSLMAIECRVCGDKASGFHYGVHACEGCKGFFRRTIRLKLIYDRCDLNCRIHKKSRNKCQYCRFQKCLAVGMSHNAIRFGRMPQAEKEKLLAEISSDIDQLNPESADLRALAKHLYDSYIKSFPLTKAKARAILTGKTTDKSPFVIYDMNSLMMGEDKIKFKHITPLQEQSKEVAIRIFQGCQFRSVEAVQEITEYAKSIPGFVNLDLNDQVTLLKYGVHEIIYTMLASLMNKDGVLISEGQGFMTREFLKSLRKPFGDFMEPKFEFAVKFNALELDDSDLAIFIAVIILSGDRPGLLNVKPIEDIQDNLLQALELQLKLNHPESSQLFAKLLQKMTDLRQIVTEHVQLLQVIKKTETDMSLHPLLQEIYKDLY
Outline: (§1)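 Chimeric GAL4-hPPARα or GAL4-hPPARγ transactivation assay in transiently transfected COS-1 cells. Compounds were titrated up to 3 µM, the highest concentration tested. […] "Not active" means no activity at 3 µM.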

[2] = target: T2, Peroxisome proliferator-activated receptor alpha (Homo sapiens, UniProt Q07869); assay: Inhibition of human Peroxisome proliferator activated receptor alpha binding
T2 sequence (Q07869 whole entry): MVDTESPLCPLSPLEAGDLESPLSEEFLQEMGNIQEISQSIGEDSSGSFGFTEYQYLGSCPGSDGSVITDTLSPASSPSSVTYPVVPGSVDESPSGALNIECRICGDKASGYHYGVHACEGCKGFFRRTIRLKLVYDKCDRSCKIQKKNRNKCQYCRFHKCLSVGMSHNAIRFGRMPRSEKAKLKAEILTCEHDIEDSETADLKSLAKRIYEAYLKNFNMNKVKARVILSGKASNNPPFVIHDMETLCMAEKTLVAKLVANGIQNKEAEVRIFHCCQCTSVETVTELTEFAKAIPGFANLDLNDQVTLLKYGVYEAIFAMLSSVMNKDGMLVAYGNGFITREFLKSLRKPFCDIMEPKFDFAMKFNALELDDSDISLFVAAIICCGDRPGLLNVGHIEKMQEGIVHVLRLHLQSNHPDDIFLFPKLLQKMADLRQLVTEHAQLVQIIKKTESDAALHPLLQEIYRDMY

[3] = target: T2, Peroxisome proliferator-activated receptor alpha; assay: Effective concentration against human Peroxisome proliferator activated receptor alpha in Gal4 transactivation assay; Not active at 3 uM; outline: as §1
[4] = target: T1, Peroxisome proliferator-activated receptor gamma; assay: Inhibition of human Peroxisome proliferator activated receptor gamma binding
[5] = target: T2, Peroxisome proliferator-activated receptor alpha; assay: Effective concentration against human Peroxisome proliferator activated receptor alpha in Gal4 transactivation assay
[6] = target: T1, Peroxisome proliferator-activated receptor gamma; assay: Maximal effect against human Peroxisome proliferator activated receptor gamma in Gal4 transactivation assay
Outline: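 Chimeric GAL4-hPPARγ transactivation assay in transiently transfected COS-1 cells. The response is given as percent at 3 µM, the mean of n = 3.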

[7] = target: T1, Peroxisome proliferator-activated receptor gamma; assay: Effective concentration against human Peroxisome proliferator activated receptor gamma in Gal4 transactivation assay
[8] = target: T3, Peroxisome proliferator-activated receptor alpha (Mus musculus, UniProt P23204); assay: Agonist activity against mouse Peroxisome proliferator activated receptor alpha; format: functional
T3 sequence (P23204 whole entry): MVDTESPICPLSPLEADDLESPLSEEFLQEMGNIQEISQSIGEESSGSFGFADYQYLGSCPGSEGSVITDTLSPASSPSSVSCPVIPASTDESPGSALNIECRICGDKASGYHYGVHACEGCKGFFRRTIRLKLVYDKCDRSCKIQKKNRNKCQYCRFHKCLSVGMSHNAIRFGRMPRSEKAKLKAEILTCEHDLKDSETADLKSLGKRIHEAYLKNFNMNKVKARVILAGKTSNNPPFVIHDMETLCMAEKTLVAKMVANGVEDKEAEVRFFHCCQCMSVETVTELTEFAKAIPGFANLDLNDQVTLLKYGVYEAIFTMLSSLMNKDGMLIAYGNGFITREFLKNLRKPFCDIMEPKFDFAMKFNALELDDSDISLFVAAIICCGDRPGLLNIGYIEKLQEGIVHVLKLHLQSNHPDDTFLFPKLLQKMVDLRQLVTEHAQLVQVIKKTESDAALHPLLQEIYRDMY
Outline: (§2)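 Chimeric GAL4 fusions carrying the PPARα receptor from dog, hamster or mouse, constructed like the human transactivation assay. Run in transiently transfected COS-1 cells, with agonist activity read as EC50.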

[9] = target: T4, Peroxisome proliferator-activated receptor alpha (Canis lupus familiaris, UniProt Q95N78); assay: Agonist activity against dog Peroxisome proliferator activated receptor alpha; format: functional; outline: as §2
T4 sequence (Q95N78 whole entry): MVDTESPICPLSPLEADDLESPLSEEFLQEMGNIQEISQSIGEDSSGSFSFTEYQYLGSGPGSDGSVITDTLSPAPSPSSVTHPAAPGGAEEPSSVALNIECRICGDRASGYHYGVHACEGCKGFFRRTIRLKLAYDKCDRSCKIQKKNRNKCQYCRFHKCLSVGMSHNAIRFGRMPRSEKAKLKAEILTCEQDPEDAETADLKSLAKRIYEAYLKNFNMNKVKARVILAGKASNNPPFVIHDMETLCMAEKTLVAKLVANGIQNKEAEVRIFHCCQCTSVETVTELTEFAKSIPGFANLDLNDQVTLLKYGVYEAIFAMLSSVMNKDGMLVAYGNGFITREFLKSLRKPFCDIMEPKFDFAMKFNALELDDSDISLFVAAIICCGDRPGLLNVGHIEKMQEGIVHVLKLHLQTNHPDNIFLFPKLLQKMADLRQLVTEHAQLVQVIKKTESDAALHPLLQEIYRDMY

CCCc1cc2c(C(F)(F)F)noc2c(CCC)c1OCC(C)(C)C(=O)O
EC50 [1]: Not Active
IC50 [2]: > 50000 nM
EC50 [3]: Not Active
IC50 [4]: > 15000 nM

CCCc1cc2c(C(F)(F)F)noc2c(CCC)c1OC(C)C(=O)O (configuration not stated)
EC50 [5]: 620 nM
Emax [6]: 21%
IC50 [2]: 1030 nM
IC50 [4]: > 10000 nM

CCCc1cc(C(=O)CC)cc(CCC)c1OC(C)(C)C(=O)O
EC50 [7]: 1300 nM
EC50 [5]: 10 nM
IC50 [2]: 480 nM
IC50 [4]: 1220 nM

CCCc1cc2c(OC)noc2c(CCC)c1OC(C)(C)C(=O)O
EC50 [7]: 1100 nM
EC50 [5]: 60 nM
IC50 [2]: 1510 nM
IC50 [4]: 1620 nM

CCCc1cc2c(C(F)(F)F)noc2c(CCC)c1OC(C)(C)C(=O)O
EC50 [5]: 300 nM
Emax [6]: 25%
IC50 [2]: 230 nM
EC50 [8]: 180 nM
EC50 [9]: 550 nM
IC50 [4]: 1580 nM

CCCc1c(OC(C)(C)C(=O)O)ccc2c(C(F)(F)F)noc12
EC50 [1]: Not Active
IC50 [2]: > 10000 nM
EC50 [3]: Not Active
IC50 [4]: > 10000 nM

CCCc1cc2c(C(F)(F)F)noc2c(CCC)c1OC(C)(CC)C(=O)O (configuration not stated)
EC50 [5]: 750 nM
Emax [6]: 26%
IC50 [2]: 100 nM
IC50 [4]: > 15000 nM

CC(C)(Oc1ccc(C(=O)c2ccc(Cl)cc2)cc1)C(=O)O [FENOFIBRIC ACID]
EC50 [5]: 15000 nM
IC50 [2]: 35000 nM

Reference: ChEMBL document CHEMBL1143558, “Discovery of a novel series of peroxisome proliferator-activated receptor alpha/gamma dual agonists for the treatment of type 2 diabetes and dyslipidemia” (J Med Chem, 2005)
